Source: PubChem
Hsp90 inh = displaces geldanamycin probe from tumor Hsp90. AID 429. inhibition, % at 30 µM. P07900. actives 0.35% (n = 64,000). NCI-N417 lysate Hsp90, Cy3B-geldanamycin FP displacement;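 active means inhibition above 50%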;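 further: 0% = tracer plus lysate wells and 100% = tracer alone without lysate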
JNK3 inh = inhibitors of human JNK3 kinase. inhibition, % at 8 µM. actives 0.61% (n = 60,000). purified JNK3 kinase activity, HTS. AID 746. P53779; in the data active means inhibition above about 17%;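 further: 0% = DMSO and 100% = reference inhibitor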
RORA act = activates the human nuclear receptor RORA; P35398; CHO-K1 Gal4-RORA LBD luciferase reporter, luminescence; percent increase over mock-subtracted basal signal; activation, % at 10 µM; actives 1.5% (n = 65,000);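 active means activation above the mean of all tested compounds plus 3 SD, cut at about 49% in these data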;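 further: 0% = DMSO-treated RORA cells and 100% = added signal equal to DMSO minus mock-transfected cells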
SF-1 act = activators of human nuclear receptor SF-1; Q13285; CHO-K1 Gal4-SF-1 LBD luciferase reporter; % increase over DMSO SF-1-specific signal; activation, % at 10 µM; actives 1.9% (n = 65,000);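 active means activation above the mean activation of all tested compounds plus 3 SD, cut at about 50% in these data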
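Material: CHO-K1 cells with Gal4–hSF-1 LBD chimera plus Gal4-driven luciferase / Input: 4,000 CHO-K1 cells per well / Incubation: compound exposure 20 h at 37 °C / Signal: luminescence read 15 min after SteadyLite luciferase reagent, after room-temperature equilibration / Read-out: percent activation versus DMSO / Benchmarks: DMSO negative control and −SF1 background wells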
Cdc25B block = human M-phase inducer phosphatase 2 inhibition; actives 0.1% (n = 65,000); inhibition, %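 (compounds tested at 10 µM final in the well)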; recombinant Cdc25B, OMFP fluorescence Ex485/Em525; P30305; in the data active means inhibition above about 50%
DUSP1 inh = human dual specificity phosphatase 1 inhibition. actives 0.15% (n = 65,000). recombinant MKP-1, OMFP hydrolysis fluorescence. P28562. inhibition, %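 (compounds tested at a single concentration somewhere between 10 and 100 µM)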. AID 374;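 active means inhibition above about 50%, limit read from the data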;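 further: 0% = DMSO max control wells and 100% = wells with enzyme stopped by NaOH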
Target sequence (P28562 whole entry, looked up): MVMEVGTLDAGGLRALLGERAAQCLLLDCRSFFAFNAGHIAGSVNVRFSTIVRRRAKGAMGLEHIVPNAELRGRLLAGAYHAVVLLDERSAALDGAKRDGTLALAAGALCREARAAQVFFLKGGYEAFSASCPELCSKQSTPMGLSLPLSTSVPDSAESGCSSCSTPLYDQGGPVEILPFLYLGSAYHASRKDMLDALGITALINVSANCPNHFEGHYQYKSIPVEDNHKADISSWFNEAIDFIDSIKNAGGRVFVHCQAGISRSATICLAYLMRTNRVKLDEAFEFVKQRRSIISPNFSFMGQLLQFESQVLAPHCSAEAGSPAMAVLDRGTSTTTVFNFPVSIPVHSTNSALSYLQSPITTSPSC
An asterisk follows results filed as active; / = no result given. Compounds with a hit are over-represented: about 3.4% of the library has one in this group of screens.

SMILES	Hsp90 inh	JNK3 inh	RORA act	SF-1 act	Cdc25B block	DUSP1 inh
COc1ccc(-c2noc(-c3ccccc3Cl)n2)cc1OC	3	1	82*	45	-5	16
CCCc1cc(=O)[nH]c(SC(CC)C(=O)Nc2ccccc2C#N)n1 (configuration not stated)	3	-15	-11	-6	5	8
COc1ccccc1OCc1nc2ccccc2[nH]1	1	6	54*	53*	5	-2
CC(=O)Cc1nsc(NC(=O)c2ccc(COc3ccccc3)o2)n1	-3	-3	-1	-1	3	-36
CC(=O)c1sc(NC(=O)c2ccco2)nc1-c1ccccc1	-1	7	40	70*	-2	-6
CCSCCOC(=O)C1=C(C)NC2=C(C(=O)CCC2)C1c1coc2ccccc2c1=O (configuration not stated)	1	1	-16	-3	-4	50*
CN(C)c1ccc(C(=O)OCC(=O)c2cccs2)cc1	-3	/	7	52*	-6	17
CCc1nnc(NC(=O)CSc2nc3c(cc2C#N)CCC3)s1	-2	7	7	75*	-11	0
COc1cc(NC(=O)c2csc3c2CCCC3)ncn1	-1	1	56*	14	-16	12
CCCCc1ccc(NC(=O)C2CCCO2)cc1 (configuration not stated)	-1	-3	76*	33	-7	-7
COC(=O)CC(=O)CSc1nc2c(cc1C#N)CCC2	-27	-5	-1	-5	-3	2
CC(Nc1ncnc2nc[nH]c12)c1ccccc1 (configuration not stated)	1	1	-4	-20	66*	5
CNC(=O)c1cc2c(s1)CCCCCC2	-2	-5	-17	8	3	8
NS(=O)(=O)c1ccc(NC(=O)COC(=O)CCNC(=O)NC23CC4CC(CC(C4)C2)C3)cc1	/	/	10	2	6	16
CC(=O)Nc1c(O)nc(SCC(=O)Nc2nnc(CC(C)C)s2)[nH]c1=O	-1	1	2	7	-5	3
O=c1[nH]cnc2nc(-c3ccccc3)c(-c3ccccc3)nc12	-6	-1	-1	11	-5	9
COc1cccc(NC(=O)C2CCCN(S(=O)(=O)c3cccc4cccnc34)C2)c1 (configuration not stated)	-3	-9	5	-4	-20	-1
CN1CCc2cc(O)c(O)cc2C(c2ccccc2)C1 (configuration not stated)	59*	/	/	/	/	/
COc1ccc(C2C(C#N)=C(N)SC(N)=C2C#N)cc1OC	-10	22*	-6	9	-20	-30
c1ccc(-c2cnnc(N3CCCCC3)n2)cc1	/	/	58*	14	-5	9
CC(=O)c1c(C)[nH]c(C(=O)Nc2cc(C)ccc2C)c1C	-2	-2	0	-14	-10	9
Cc1c(C(=O)NCc2ccccn2)oc2ccccc12	-8	6	4	17	-2	4
CCOc1ccc(NC(=O)CN(c2ccc(OC)cc2)S(C)(=O)=O)cc1	-4	6	77*	26	-1	18
c1ccc(-c2csc(N3CCCCCC3)n2)cc1	-2	-1	7	8	-7	-4
Cn1nnnc1SCc1ccc(C(=O)Nc2nccs2)cc1	-7	20*	44	57*	-8	7
SMILES	Hsp90 inh	JNK3 inh	RORA act	SF-1 act	Cdc25B block	DUSP1 inh
O=C1c2ccccc2NC(c2ccccn2)N1c1ccc(Cl)cc1 (configuration not stated)	-5	3	51*	64*	-11	-8
CCOC(=O)c1nn(-c2ccc3c(c2)OCO3)cc1O	0	6	-3	12	-8	2
COc1nc(-c2ccc(C)cc2)ccc1-c1noc(-c2ccco2)n1	-9	-7	19	16	-11	9
O=C(c1ccc2c(c1)OCO2)N1CCc2ccccc2C1	0	3	66*	44	1	-11
COCC(C)NC(=O)NC1(C(F)(F)F)Oc2ccc(Cl)cc2O1 (configuration not stated)	/	/	-11	13	2	8
COc1ccc(C(CC(=O)NC(C)(C)C)n2cccc2)cc1 (configuration not stated)	-4	1	-12	14	37	6
